Experimental data as given in ChEMBL document CHEMBL4513216, “Probing the Open Global Health Chemical Diversity Library for Multistage-Active Starting Points for Next-Generation Antimalarials” (ACS Infect Dis, 2020).

Experiment: Toxicity liver stage against HepG2, at 10uM
Type: cell-based
Set-up: test concentration 10 uM, cell line HepG2-A16-CD81EGFP
Conditions: human, HepG2-A16-CD81EGFP cells; read-out: INHIBITION
Method in brief: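 Uninfected HepG2-A16-CD81EGFP cells, 3 × 10^3 per well, 1536-well, plated on prespotted compound at 10 μM final, parasite-free screening media added to match infected plates; puromycin 10 μM positive, DMSO 0.5% negative; run in parallel with 48 h PbLuc assay at 37 °C, 5% CO2; viability by CellTiter-Glo luminescence, normalized to controls.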

Structure (SMILES)	cytotoxicity at 10 µM [%]
Cc1ccc(CN2CC[C@H](c3nc4cccc(C(N)=O)c4[nH]3)C2)cc1	35.1
CN1CCN(c2cc(NC(=O)Cn3ccc4ccccc43)ncn2)CC1	-0.973
O=C(COc1ccc(Cl)cc1Cl)N1CCCSCC1CN1CCOCC1 (configuration not stated)	4.09
CCS(=O)(=O)N1C[C@H]2CN(c3cnn(C)c3)C(=O)[C@H]2C1	-1.19
CN(C)C(=O)N[C@@H]1CN(S(C)(=O)=O)[C@@H]2CCCO[C@@H]21	2.62
O=C1CC2(CCN(Cc3cccs3)C2)CN1c1cccc(F)c1 (configuration not stated)	-148
CCOCC1CN(C(=O)C2CCOCC2)Cc2cnn(C)c21 (configuration not stated)	-1.05
Cc1ncnc2c1CCN(C(=O)c1ccnnc1)CC2	9.9
O=C1CNc2ncnc(N3CCN(c4ccccc4F)CC3)c2N1	7.69
Cc1nn(C)cc1-c1cc(C(F)(F)F)nc(NC2CCCCC2)n1	6.9
Nc1cc(-c2c[nH]nc2C2CCCCN2C(=O)C2CCCC2)ccn1 (configuration not stated)	12
Cc1cc(-c2cnc(N3CCCCCC3)nc2-c2cccnc2C)on1	-8.75
Cc1ocnc1C(=O)N1CC[C@@H](O)[C@@H](O)[C@H](N2CCC(F)(F)CC2)C1	4.86
CC1CCCN(Cc2c(C3CCOCC3)[nH]c3ncccc23)C1 (configuration not stated)	-2.03
Cc1ccccc1-n1cnc(Cl)c1CO	8.48
CS(=O)(=O)CCN1CCSCC1c1ccc(Cl)cc1 (configuration not stated)	-24.3
COCCCNC(=O)CN(C)C(C)c1nc(C(C)C)no1 (configuration not stated)	8.24
CCOCC1CCN(C(=O)Nc2ccc(-c3csnn3)cc2)C1 (configuration not stated)	13.7
Cc1cc(C)c(C#N)c(NCCn2cnnc2C(C)C)n1	10.2
COc1ccc(CN2CCn3cccc3C2C)cc1F (configuration not stated)	-2.63
Cc1cc(C2CCCN(Cc3cccnc3)C2)n[nH]1 (configuration not stated)	9
Cc1nnc(CN2CCN(Cc3nccn3C)CC2)n1C	-2.4
CC1CN(Cc2cccc(CN)c2)CCO1 (configuration not stated)	-8.99

Structure (SMILES)	cytotoxicity at 10 µM [%]
O=C1NCCCCC1NC(=O)N1CCCc2cc(F)ccc21 (configuration not stated)	-4.53
CS(=O)(=O)NCC1CCCCN1C(=O)c1ccsc1 (configuration not stated)	0.555
Cn1c(C2CCCN2C(=O)CN2CSCC2=O)nc2ccccc21 (configuration not stated)	7.81
O=C(O)c1ncccc1OCC(F)(F)F	-8.76
OCCOc1ccc(NCc2cccnc2)cn1	1.04
COc1ccc(-n2cnnc2SCC(=O)N(C)C(C)C)cn1	16.7
CCOCc1cccc(NC(=O)C2COCCO2)c1 (configuration not stated)	3.96
CN1CCN(Cc2ccccc2CNC(=O)c2cc(Br)ccc2F)CC1	6.37
CN(Cc1cccs1)C(=O)CN1CCCCC1Cn1cncn1 (configuration not stated)	8.97
Cc1cc(N2CCC(N(C)Cc3cccnc3)C2=O)n(C)n1 (configuration not stated)	-9.98
Cc1ncsc1C(=O)NCCNc1cnccn1	0.00742
CC(c1cccnc1)N1CCN(CCO)CC1 (configuration not stated)	-3.21
c1cnn(CC2CCCN2c2ncnc3c2CCC3)c1 (configuration not stated)	41.2
CCC(C(=O)Nc1ccc(-c2nc(C)n[nH]2)cc1)N1CCCC1=O (configuration not stated)	-44.8
O=C(CNc1ccc(OC2CCOC2)cc1)NCc1cccs1 (configuration not stated)	3.43
CC(C)(C#N)C(=O)Nc1nccn1Cc1ccc(Br)cc1	-47.5
CN1CCOC(C(=O)Nc2ccc3[nH]nnc3c2)C1 (configuration not stated)	6.77
CC1CN(C)CCN1C(=O)NCCCn1ccnc1 (configuration not stated)	-45.5
CNC(=O)COc1ccc(CNc2c(Cl)cccc2C#N)cc1	-55.9
COc1cccc(S(=O)(=O)CCN2CCC3(CC2)OCCO3)c1	4.62
CCN1CCCN(C(=O)c2cnc(OC(C)C)c(Cl)c2)CC1	-14.4
CC(=O)N1CCc2nc(-c3ccccc3)nc(NC(C)C)c2CC1	-119
Cc1nc([C@H]2C[C@@H]3CCN(Cc4ccc5c(c4)OCO5)C[C@H]3O2)no1	-110

Structure (SMILES)	cytotoxicity at 10 µM [%]
NC(=O)N1C[C@H](NC(=O)c2cscn2)[C@@H]2OCCC[C@@H]21	-99
O=S(=O)(c1ccccc1)N1CCC2(CCCN2Cc2ccccc2Cl)C1 (configuration not stated)	-74.5
COCC1CN(Cc2ccccn2)Cc2nn(C)cc21 (configuration not stated)	-87.5
O=c1[nH][nH]cc1-c1ccnc(NCCc2cccnc2)n1	-8.86
CC(=O)Nc1nc2c(s1)C(C)(C)Nc1ccccc1S2	-7.08
CN(C)CCN1CCN(C)c2nc(-c3ccccc3)ncc2C1=O	-11.6
CC(C)(C)Nc1nc(-c2cccnc2)c(-c2ccnc(NCCO)n2)s1	-5.64
COc1cccc(N2CCN(Cc3nccn3C(C)C)CC2=O)c1	1.85
Cc1cc(-c2nn(C)c(Cl)c2CN2CCN(C)C(C(=O)O)C2)no1 (configuration not stated)	-0.0938
CN1[C@@H](c2ccccc2)[C@@H](C(=O)NCc2ccccn2)C[C@@]1(C)C(=O)O	-3.8
CSc1ccc(CN(C(=O)c2cc[nH]n2)C2CC2)cc1	-44.4
CCc1c(C(=O)N2CCN(C)[C@@H]3CS(=O)(=O)C[C@@H]32)[nH]c2ccccc12	-6.08
Cc1ccccc1C1CCN(CCn2cc(-c3cccc(O)c3)nn2)C1 (configuration not stated)	18.2
Cn1cc(CN2CCCC(CCc3ccc(F)cc3)C2)cn1 (configuration not stated)	-12.6
O=C(CCC(F)(F)F)N1CCCC2(CCC(=O)N(CC3CC3)C2)C1 (configuration not stated)	7.4
CCC(C)Oc1ccc(CNCCNS(C)(=O)=O)cc1Cl (configuration not stated)	-6.78
Nc1nc2c(c(N3CCCC(OCc4ccccn4)C3)n1)CCNCC2 (configuration not stated)	-11.4
CN(C)c1nc2c(c(N3CCC(O)CC3)n1)CN(CC1CCOC1)CC2 (configuration not stated)	-0.473
Cc1cc(NCCN2CCNC2=O)nc2cc3c(cc12)CCC3	2.97
O=C(c1ccc2occc2c1)N1CCC(C(=O)O)(n2cccn2)CC1	-0.657
c1cn(CCc2c[nH]cn2)c(-c2cc(CN3CCCC3)cs2)n1	-1.45
Cc1cc(CN2CCCn3nc(CCC(=O)O)cc3C2)ccc1F	2.28
N#Cc1ccc(N2CCCC(CO)(CCOc3ccccc3)C2)nc1 (configuration not stated)	17.4

Structure (SMILES)	cytotoxicity at 10 µM [%]
CN(Cc1nc(C2CC2)no1)C(=O)c1cccc(CC2CCNCC2)c1	2.74
COc1cccc(-c2n[nH]cc2-c2nc(CC3CCN(C)CC3)no2)c1	-9.98
CN(C)S(=O)(=O)c1csc(C(=O)N2CCC(C(N)=O)CC2)c1	-46.5
CCN(CCO)C[C@@H]1CN(C(=O)c2ccc(C)s2)C[C@@H]1CO	12.1
Cc1cccc(NCc2nn(C)c(=O)[nH]2)c1	2.6
Cn1ccnc1C1CCN(C(=O)COCC(F)(F)C(F)F)CC1	-45.2
O=C1CC2(CCN(CCO)CC2)CN1Cc1cc(F)cc(F)c1	-15.7
Cn1cccc1CCC(=O)N1CCC2(CC1)c1ccccc1CC2O (configuration not stated)	-8.57
O=C1c2cc(Br)cc(Br)c2OCC1(CN1CCCC1)CN1CCCC1	-7.83
Cc1cc(-c2cnn(CCNC(=O)C3CC3)c2C2CC2)on1	11.7
COc1ccc(CNC(C)Cn2cccn2)cc1F (configuration not stated)	-0.544
CN1CCN(C2CCN(Cc3nc(-c4ccoc4)no3)CC2)C1=O	-2.83
CCN(CC)CCn1c(NC(=O)c2scnc2C)nc2ccccc21	-27.5
CN(Cc1ccc2c(c1)OCCO2)Cc1nc2c(cnn2C)c(=O)[nH]1	-4.45
CCc1nnc2n1CCN(CC(=O)N1CCc3ccccc3C1)C2	-7.83
O=C(CCNC(=O)c1ccoc1)Nc1ccc(F)cc1F	-6.44
CNC(=O)CN1CCCC(Cc2ccccc2OC)C1 (configuration not stated)	-8.53
Cc1cc(CN2CCN(c3ccc4nncn4n3)C(C)C2)no1 (configuration not stated)	-4.66
CNC(=O)c1ccc(C(=O)N2CCCC2c2cnn(C)c2)cn1 (configuration not stated)	-6.41
Cc1noc(NC(=O)c2ccc(C)c(F)c2)n1	-10.1
CN(CCc1ccccc1)Cc1c(C2CCNCC2)[nH]c2ncccc12	55.5
O=C(CN(C1=NCCCCC1)c1ccc(Cl)cc1)c1ccccc1	12.2
CCCN1CC[C@@H]2OC[C@H](C(=O)Nc3cccnc3)C[C@@H]2C1	5.7

Structure (SMILES)	cytotoxicity at 10 µM [%]
Cc1noc2nc(C3CCN(CC4CCCCC4)CC3)cc(C(F)F)c12	-0.335
CN1CCC2(CC1)CC(NC(=O)c1csnn1)c1ccccc1O2 (configuration not stated)	-95.4
COCCN1CCN(C(=O)NC2CC2)Cc2ccc(C)nc21	3.51
Cc1ccc(N2CC3(COCCN(Cc4ccccn4)C3)OCC2=O)s1 (configuration not stated)	-3.49
CN(Cc1ccncc1)C1COC2(CCN(Cc3ccco3)CC2)C1 (configuration not stated)	-77.9
NCC(=O)N1CCCC1c1nccnc1Nc1ncccn1 (configuration not stated)	-2.42
c1cncc(COC2COC3(CCN(c4cnccn4)CC3)C2)c1 (configuration not stated)	1.89
O=C(c1cnccn1)N1CCN2C[C@H](OCc3ccccc3F)C[C@H]2C1	-2.16
NC(=O)CC1CC2(CCNCC2)c2cc(F)ccc21 (configuration not stated)	-107
CCN1C(=O)CCC12CCCN(Cc1nccs1)CC2 (configuration not stated)	-0.413
COc1cc(CNCc2ccnc(N3CCCC3)c2)cc(OC)c1	8.8
O=C(c1cccnc1)N1CCC2(CCN(C(=O)c3ccco3)CC2)C1	-91.6
c1cnn(Cc2cnc3n2CCN(CC2CCCCC2)C3)c1	-78.8
Cc1cc(CNCC2Cn3nnc(C)c3CO2)oc1C (configuration not stated)	6.65
CC(C)CCN1Cc2c(C(=O)N3CCCC3)nn(C)c2C1	-0.173
CCC(=O)N1CCC2(CC1)C(c1cccnc1)CC(=O)N2CCOC (configuration not stated)	-94.1
O=C1NC2(CCN(Cc3cccs3)CC2)CC1c1ccncc1 (configuration not stated)	1.2
COCC(=O)N1CCCC(c2cc(C(F)F)n3ncnc3n2)C1 (configuration not stated)	-8.43
Cc1cc(C)cc(NC(=O)Nc2c(O)c3ccccc3oc2=O)c1	9.24
CN(C)C(=O)CN1C[C@H]2CC[C@@H](C1)N(Cc1ccccc1OCCO)C2	8.79
